These entries were drawn from the full list.
PGC1a Ac signal – compounds raising PGC1a acetylation signal, primary screen, PGC1a modulator project, cell-based, U2OS, AlphaScreen, signal-increasing mode; overnight; AID 651723, 2012; activation, % at 15.6 µM; 350,000 compounds, 0.21% hits;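 active = every replicate reaching activation of at least 50%, whatever the mean replicate activation; inconclusive = replicates that disagree or another doubt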;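 also: hits raise the AlphaScreen acetylation signal above neutral controls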
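Incubation: overnight compound treatment, 37 °C. System: U2OS cells transduced with flag-tagged PGC1a and GCN5 acetyltransferase. Detection: AlphaScreen lysate read. Compound: single-point compound dosing.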
Hep G6PC suppr – suppressors of forskolin-stimulated G6PC mRNA, dose response, PGC-1a acetylation activator project, cell-based, hepatocytes, RT-qPCR, cherry-picked samples | shares compounds with PGC1a Ac signal | primary mouse hepatocytes | G6PC suppression (normalized activity, % of positive control; higher = more suppression), % at 26 µM | 240 tested, under 10 active | AID 743463, 2014;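 active = dose curves showing G6PC suppression whose half-maximal dose is at most twice the top valid dose; inconclusive = flat curves with moderate negative activity, or unreliable fits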;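 also: G6PC expression relative to GAPDH housekeeping gene as delta delta Ct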
PCK1 hep suppr – suppression of PCK1 mRNA in primary hepatocytes, dose response, PGC-1a acetylation activator project, cell-based, primary mouse hepatocytes, RT-qPCR, cherry-pick. AID 743465, 2014. 230 tested, under 10 active. PCK1 expression decrease, unspecified at 26 µM. forskolin-stimulated. shares compounds with PGC1a Ac signal;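 active = compounds lowering PCK1 expression whose fitted half-maximal concentration is at most twice the top tested dose; inconclusive = flat fit with moderate opposite-direction effect, or poor fit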;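 also: higher delta delta Ct means lower PCK1 expression so positive values indicate hits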
Hep PGC-1a down – suppression of PGC-1a mRNA in primary hepatocytes, dose response, PGC-1a acetylation activator project, cell-based, primary mouse hepatocytes, RT-qPCR, cherry-pick; shares compounds with PGC1a Ac signal; PGC-1a mRNA qPCR, forskolin; top dose 26 µM; max activity (PGC-1a expression decrease), %; 240 tested, under 10 active;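 active = compound lowering PGC-1a expression with fitted half-maximal concentration at most twice its top tested dose; inconclusive = flat curve with moderate opposite-direction effect, or poor fit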
Of the large screens only hits and unclear results are named; the others gave an inactive call (follow-up assays come after a bar, where shown).

Cc1ccc(CNC(=O)CCS(=O)(=O)c2cc3c(cc2Cl)NC(=O)CO3)cc1	none
CCN(CCNc1ccc(Cl)cc1[N+](=O)[O-])C(=O)c1cc([N+](=O)[O-])c(N(C)C)cc1OC	none
CCC(=O)N1C[C@H](C)[C@@H](OC)CN(C)C(=O)c2cc(NC(=O)Nc3cccc(F)c3)ccc2OC[C@H]1C	none
CC(C)CC#Cc1ccc([C@H]2[C@H](CO)N3C(=O)CN(C(=O)Nc4cc(F)ccc4F)C[C@@H]23)cc1	none
Cn1cc([N+](=O)[O-])c(C(=O)Nc2nc(-c3ccc(Cl)cc3)cs2)n1	none
CC12CCC(C1)C(C)(C)C2NS(=O)(=O)c1ccc(F)cc1 (configuration not stated)	PGC1a Ac signal inconclusive | Hep G6PC suppr inactive | Hep PGC-1a down inconclusive
Cc1cc(Cn2nc(C(=O)NCc3cccc(C(F)(F)F)c3)cc2-c2ccccc2)on1	PGC1a Ac signal 78 | Hep G6PC suppr inactive | PCK1 hep suppr inconclusive | Hep PGC-1a down inactive
CCC(=O)N(CC)c1nc(-c2ccc(OC)cc2)cs1	none | Hep G6PC suppr inactive | PCK1 hep suppr inactive | Hep PGC-1a down inactive
C[C@@H]1CN([C@@H](C)CO)C(=O)CCCn2cc(nn2)CO[C@H]1CN(C)C(=O)Cc1ccccc1	none
O=C(C[C@H]1CC[C@H]2[C@@H](COC[C@@H](O)CN2C(=O)c2cc(Cl)cc(Cl)c2)O1)N1CCc2ccccc2C1	PGC1a Ac signal inconclusive | Hep G6PC suppr inactive | PCK1 hep suppr inactive | Hep PGC-1a down inactive
CCCCNC(=O)C1CCN(Cc2ccccn2)CC1	none
CCn1c(C(=O)NC2CCC(C)CC2)cc2sccc21 (configuration not stated)	none
CN1[C@@H]2CC(OC(=O)[C@H](CO)c3ccccc3)C[C@H]1[C@@H]1O[C@@H]12 (some centres not stated)	none
COc1ccc(S(=O)(=O)N(C)C[C@H]2Oc3c(NS(=O)(=O)c4ccc(C)cc4)cccc3C(=O)N([C@H](C)CO)C[C@H]2C)cc1	none
CC(Oc1ccc2c3c(c(=O)oc2c1)CCC3)C(=O)N[C@@H](Cc1ccccc1)C(=O)O (some centres not stated)	none
O=[N+]([O-])c1ccc(Oc2cccc(F)c2)c2ccncc12	none
Cn1cc(-c2ccc(C(=O)NCc3cccc(Cl)c3)c3occc23)cn1	PGC1a Ac signal 59 | Hep G6PC suppr inactive | PCK1 hep suppr inactive | Hep PGC-1a down inactive
O=S(=O)(Nc1ccccn1)c1ccc(-n2cccn2)cc1	none
O=C(Nc1ccc(F)cc1)N1CCN(c2nc3ccccc3s2)CC1	PGC1a Ac signal inconclusive | Hep G6PC suppr inactive | PCK1 hep suppr inconclusive | Hep PGC-1a down inactive
CC(C)(C)NC(=O)C(=O)NNC(=O)c1cccc([N+](=O)[O-])c1	none
Cc1cc(-c2c(C)[nH]n(-c3ccc(Cl)cc3)c2=O)n(-c2ccccc2)n1	none
Clc1ccc(-c2csc(N3CCSCC3)n2)cc1	none | Hep G6PC suppr inactive | PCK1 hep suppr inactive | Hep PGC-1a down inactive
C[C@@H]1CN([C@@H](C)CO)C(=O)c2c(c3ccccc3n2C)-c2ccccc2CO[C@@H]1CN(C)C(=O)c1ccccc1	PGC1a Ac signal 76 | Hep G6PC suppr inactive | PCK1 hep suppr inactive | Hep PGC-1a down inactive
COc1ccccc1-c1ccc2c(c1)C(C)(Cc1ccc(OC(F)(F)F)cc1)C(=O)N2 (configuration not stated)	PGC1a Ac signal inconclusive | Hep G6PC suppr inactive | PCK1 hep suppr inactive | Hep PGC-1a down inactive
c1ccc(-c2cc(-c3ccccc3)n3ncnc3n2)cc1	none
Cn1ncc2c(O/N=C(\N)c3ccc(C(C)(C)C)cc3)ncnc21	none
CCN1CC=C2C(C#N)=C(N)C(C#N)(C#N)[C@H](c3cccc(OC)c3OC)[C@H]2C1	none
CCn1c(SC/C=C/c2ccccc2)nnc1-c1cccs1	none | Hep G6PC suppr inactive | PCK1 hep suppr inactive | Hep PGC-1a down inactive
CC(=O)CS(=O)(=O)c1ccc(Oc2ccc(S(=O)(=O)CC(C)=O)cc2)cc1	none
CC(=O)n1nc2nc(C)cc(C)c2c1N	none
O=C(NCc1ccccc1)N1CCC(n2cnc3cc(F)ccc32)CC1	PGC1a Ac signal 138 | PCK1 hep suppr inactive | Hep PGC-1a down inactive
COc1ccc(CN2CCn3ncc(C(=O)Nc4ccccc4)c3C2=O)cc1	none | Hep G6PC suppr inactive | PCK1 hep suppr inactive | Hep PGC-1a down inactive
C[C@@H]1CN([C@H](C)CO)C(=O)c2c(c3ccccc3n2C)-c2ccccc2CO[C@@H]1CN(C)C(=O)Nc1ccccc1C(F)(F)F	PGC1a Ac signal 96 | Hep G6PC suppr inactive | PCK1 hep suppr inactive | Hep PGC-1a down inactive
C[C@@H]1CN([C@@H](C)CO)C(=O)c2cc(C#CC3CCCC3)cnc2O[C@H]1CN(C)C(=O)Nc1ccccc1	none
O=C(Nc1ccccc1)C1=C[C@@H](c2ccc(C(F)(F)F)cc2)C[C@@H](OCc2ccc(CO)cc2)O1	PGC1a Ac signal 63 | Hep G6PC suppr inactive | PCK1 hep suppr inactive | Hep PGC-1a down inactive
CCOc1ccc(OCc2ccc(C(=O)NN=Cc3ccc[nH]3)cc2)cc1	none
O=C(COCc1cc(-c2ccc3c(c2)OCO3)on1)Nc1cccnc1	PGC1a Ac signal 94 | Hep G6PC suppr inactive | PCK1 hep suppr inactive | Hep PGC-1a down inconclusive
CC1(C)CC(=O)C=C(NCc2ccco2)C1	none
CCCCOc1ccc(C(=O)C(CN2CCOCC2)c2ccccc2)cc1 (configuration not stated)	none
CCOC(=O)N1CCN(C(=O)c2cc(Cl)c(Cl)cc2C(=O)O)CC1	none
CCN1CCN(c2ncc(C(=O)Nc3cc(Cl)ccc3OC)c3ccccc23)CC1	none | Hep G6PC suppr inactive | PCK1 hep suppr inconclusive | Hep PGC-1a down inactive
O=S(=O)(Nc1cc(Sc2ncn[nH]2)c(O)c2ccccc12)c1ccccc1	none
C[C@@H]1CN([C@H](C)CO)C(=O)c2c(c3ccccc3n2C)-c2ccccc2CO[C@@H]1CN(C)C(=O)c1ccccc1	PGC1a Ac signal 58 | Hep G6PC suppr inactive | PCK1 hep suppr inconclusive | Hep PGC-1a down inconclusive
CC(C)[C@H](C)NC(=O)N(C)C[C@H]1OCc2ccccc2-c2c(n(C)c3ccccc23)C(=O)N([C@H](C)CO)C[C@H]1C	PGC1a Ac signal 59 | Hep G6PC suppr inactive | PCK1 hep suppr inactive | Hep PGC-1a down inactive
O=C(NN1c2ccccc2CCc2ccccc21)c1ccccc1Br	PGC1a Ac signal inconclusive | Hep G6PC suppr inactive | PCK1 hep suppr inactive | Hep PGC-1a down inactive
CC(=O)c1ccc(NC(=O)CSCC(=O)Nc2ccc3ccccc3c2)cc1	none
OC(CN1c2ccccc2Sc2ccccc21)Cn1nnc2ccccc21 (configuration not stated)	PGC1a Ac signal 76 | PCK1 hep suppr inactive | Hep PGC-1a down inactive
COc1ccc(CN(Cc2cc3ccc(C)cc3[nH]c2=O)Cc2nnnn2C2CCCC2)cc1	none

Assay outcomes (PubChem BioAssay)
